Measurements as given in ChEMBL document CHEMBL1255499, “Recombinant phenotyping of cytomegalovirus UL97 kinase sequence variants for ganciclovir resistance” (Antimicrob Agents Chemother, 2010).

How the values were obtained:
Human betaherpesvirus 5 [1] = test: Antiviral activity against Human cytomegalovirus T3185 harboring Frt motif upstream of UL97 gene and expressing UL97 kinase H587Y mutant gene infected in human foreskin fibroblast measured 6 days post infection by SEAP reporter gene assay; conditions: Human betaherpesvirus 5, T3185, 144 h
Human betaherpesvirus 5 [2] = test: Antiviral activity against Human cytomegalovirus T3216 expressing UL97 kinase A588V mutant gene infected in human foreskin fibroblast measured 6 days post infection by SEAP reporter gene assay; conditions: Human betaherpesvirus 5, T3216, 144 h
Human betaherpesvirus 5 [3] = test: Antiviral activity against Human cytomegalovirus T3146 expressing UL97 kinase K599R mutant gene infected in human foreskin fibroblast measured 6 days post infection by SEAP reporter gene assay; conditions: Human betaherpesvirus 5, T3146, 144 h
Human betaherpesvirus 5 [4] = test: Antiviral activity against Human cytomegalovirus T3264 expressing UL97 kinase G623S mutant gene infected in human foreskin fibroblast measured 6 days post infection by SEAP reporter gene assay; format: functional, organism-based; conditions: Human betaherpesvirus 5, T3264, 144 h
How it was run: (§1)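 Ganciclovir SEAP yield reduction. Confluent HFF (2 × 10⁵ cells/well) infected with cell-free virus stock at MOI 0.02. Inoculum removed after 1.5 h and replaced with medium containing serial 2-fold GCV dilutions, top concentration 4 to 32 μM. Supernatant SEAP read by chemiluminescent substrate at day 6. EC₅₀ is the concentration giving 50% SEAP reduction; mean and SD of ≥7 determinations over ≥4 setup dates.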

Human betaherpesvirus 5 [5] = test: Antiviral activity against Human cytomegalovirus T2924 expressing UL97 kinase H469Y mutant gene infected in human foreskin fibroblast measured 6 days post infection by SEAP reporter gene assay; format: functional, organism-based; conditions: Human betaherpesvirus 5, T2924, 144 h
How it was run: (§2)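 Confluent HFF (2 × 10⁵ cells/well) infected with cell-free recombinant AD169-derived SEAP-reporter CMV at MOI 0.02 for 1.5 h. Inoculum then replaced with medium holding serial 2-fold ganciclovir dilutions, top concentration 4 to 32 μM. Supernatant SEAP read by chemiluminescent substrate at day 6. EC₅₀ is the concentration giving 50% SEAP reduction, reported as mean and SD of ≥7 determinations over ≥4 setup dates.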

Human betaherpesvirus 5 [6] = test: Antiviral activity against Human cytomegalovirus T3130 expressing UL97 kinase V665I mutant gene infected in human foreskin fibroblast measured 6 days post infection by SEAP reporter gene assay; conditions: Human betaherpesvirus 5, T3130, 144 h
Human betaherpesvirus 5 [7] = test: Antiviral activity against Human cytomegalovirus T3257 expressing UL97 kinase V466M mutant gene infected in human foreskin fibroblast measured 6 days post infection by SEAP reporter gene assay; conditions: Human betaherpesvirus 5, T3257, 144 h
Human betaherpesvirus 5 [8] = test: Antiviral activity against Human cytomegalovirus T2255 expressing UL97 kinase A594V mutant gene infected in human foreskin fibroblast measured 6 days post infection by SEAP reporter gene assay; format: functional, organism-based; conditions: Human betaherpesvirus 5, T2255, 144 h; how it was run: as §2
Human betaherpesvirus 5 [9] = test: Antiviral activity against Human cytomegalovirus T3244 expressing UL97 kinase A588V mutant gene infected in human foreskin fibroblast measured 6 days post infection by SEAP reporter gene assay; conditions: Human betaherpesvirus 5, T3244, 144 h
Human betaherpesvirus 5 [10] = test: Antiviral activity against Human cytomegalovirus T3331 expressing UL97 kinase C603R mutant gene infected in human foreskin fibroblast measured 6 days post infection by SEAP reporter gene assay; format: functional, organism-based; conditions: Human betaherpesvirus 5, T3331, 144 h; how it was run: as §2
Human betaherpesvirus 5 [11] = test: Antiviral activity against Human cytomegalovirus T3326 harboring Frt motif upstream of UL97 kinase N68D L126Q I244V mutant gene infected in human foreskin fibroblast measured 6 days post infection by SEAP reporter gene assay; conditions: Human betaherpesvirus 5, T3326, 144 h
Human betaherpesvirus 5 [12] = test: Antiviral activity against Human cytomegalovirus T3215 expressing UL97 kinase A478V mutant gene infected in human foreskin fibroblast measured 6 days post infection by SEAP reporter gene assay; conditions: Human betaherpesvirus 5, T3215, 144 h
Human betaherpesvirus 5 [13] = test: Antiviral activity against Human cytomegalovirus T2789 expressing UL97 kinase L405P mutant gene infected in human foreskin fibroblast measured 6 days post infection by SEAP reporter gene assay; conditions: Human betaherpesvirus 5, T2789, 144 h
Human betaherpesvirus 5 [14] = test: Antiviral activity against Human cytomegalovirus T2259 expressing UL97 kinase M460V mutant gene infected in human foreskin fibroblast measured 6 days post infection by SEAP reporter gene assay; format: functional, organism-based; conditions: Human betaherpesvirus 5, T2259, 144 h; how it was run: as §2
Human betaherpesvirus 5 [15] = test: Antiviral activity against Human cytomegalovirus T3184 expressing UL97 kinase L405P mutant gene infected in human foreskin fibroblast measured 6 days post infection by SEAP reporter gene assay; conditions: Human betaherpesvirus 5, T3184, 144 h
Human betaherpesvirus 5 [16] = test: Antiviral activity against Human cytomegalovirus T3259 expressing UL97 kinase C592G mutant gene infected in human foreskin fibroblast measured 6 days post infection by SEAP reporter gene assay; format: functional, organism-based; conditions: Human betaherpesvirus 5, T3259, 144 h; how it was run: as §1
Human betaherpesvirus 5 [17] = test: Antiviral activity against Human cytomegalovirus T2211 expressing UL97 kinase H587Y mutant gene infected in human foreskin fibroblast measured 6 days post infection by SEAP reporter gene assay; conditions: Human betaherpesvirus 5, T2211, 144 h
Human betaherpesvirus 5 [18] = test: Antiviral activity against Human cytomegalovirus T2233 expressing UL97 kinase H587Y mutant gene infected in human foreskin fibroblast measured 6 days post infection by SEAP reporter gene assay; conditions: Human betaherpesvirus 5, T2233, 144 h
Human betaherpesvirus 5 [19] = test: Antiviral activity against Human cytomegalovirus T3329 expressing UL97 kinase C603W mutant gene infected in human foreskin fibroblast measured 6 days post infection by SEAP reporter gene assay; conditions: Human betaherpesvirus 5, T3329, 144 h
Human betaherpesvirus 5 [20] = test: Antiviral activity against Human cytomegalovirus T3327 expressing UL97 kinase C603S mutant gene infected in human foreskin fibroblast measured 6 days post infection by SEAP reporter gene assay; format: functional, organism-based; conditions: Human betaherpesvirus 5, T3327, 144 h; how it was run: as §2
Human betaherpesvirus 5 [21] = test: Antiviral activity against Human cytomegalovirus T3136 expressing UL97 kinase H469Y mutant gene infected in human foreskin fibroblast measured 6 days post infection by SEAP reporter gene assay; format: functional, organism-based; conditions: Human betaherpesvirus 5, T3136, 144 h; how it was run: as §1
Human betaherpesvirus 5 [22] = test: Antiviral activity against Human cytomegalovirus T3346 expressing UL97 kinase M460T mutant gene infected in human foreskin fibroblast measured 6 days post infection by SEAP reporter gene assay; format: functional, organism-based; conditions: Human betaherpesvirus 5, T3346, 144 h; how it was run: as §2
Human betaherpesvirus 5 [23] = test: Antiviral activity against Human cytomegalovirus T3240 expressing UL97 kinase N510S mutant gene infected in human foreskin fibroblast measured 6 days post infection by SEAP reporter gene assay; format: functional, organism-based; conditions: Human betaherpesvirus 5, T3240, 144 h; how it was run: as §1
Human betaherpesvirus 5 [24] = test: Antiviral activity against Human cytomegalovirus T3242 expressing UL97 kinase A478V mutant gene infected in human foreskin fibroblast measured 6 days post infection by SEAP reporter gene assay; conditions: Human betaherpesvirus 5, T3242, 144 h
Human betaherpesvirus 5 [25] = test: Antiviral activity against Human cytomegalovirus T3041 expressing UL97 kinase L600I mutant gene infected in human foreskin fibroblast measured 6 days post infection by SEAP reporter gene assay; format: functional, organism-based; conditions: Human betaherpesvirus 5, T3041, 144 h; how it was run: as §2
Human betaherpesvirus 5 [26] = test: Antiviral activity against Human cytomegalovirus T3243 expressing UL97 kinase T659I mutant gene infected in human foreskin fibroblast measured 6 days post infection by SEAP reporter gene assay; format: functional, organism-based; conditions: Human betaherpesvirus 5, T3243, 144 h; how it was run: as §1
Human betaherpesvirus 5 [27] = test: Antiviral activity against Human cytomegalovirus T3252 expressing UL97 kinase A594V mutant gene infected in human foreskin fibroblast measured 6 days post infection by SEAP reporter gene assay; format: functional, organism-based; conditions: Human betaherpesvirus 5, T3252, 144 h; how it was run: as §2
Human betaherpesvirus 5 [28] = test: Antiviral activity against Human cytomegalovirus T3253 expressing UL97 kinase K599R mutant gene infected in human foreskin fibroblast measured 6 days post infection by SEAP reporter gene assay; conditions: Human betaherpesvirus 5, T3253, 144 h
Human betaherpesvirus 5 [29] = test: Antiviral activity against Human cytomegalovirus T3135 expressing UL97 kinase H587Y mutant gene infected in human foreskin fibroblast measured 6 days post infection by SEAP reporter gene assay; conditions: Human betaherpesvirus 5, T3135, 144 h
Human betaherpesvirus 5 [30] = test: Antiviral activity against Human cytomegalovirus T3099 expressing UL97 kinase H587Y mutant gene infected in human foreskin fibroblast measured 6 days post infection by SEAP reporter gene assay; conditions: Human betaherpesvirus 5, T3099, 144 h
Human betaherpesvirus 5 [31] = test: Antiviral activity against Human cytomegalovirus T3239 expressing UL97 kinase V665I mutant gene infected in human foreskin fibroblast measured 6 days post infection by SEAP reporter gene assay; conditions: Human betaherpesvirus 5, T3239, 144 h
Human betaherpesvirus 5 [32] = test: Antiviral activity against Human cytomegalovirus T3258 expressing UL97 kinase A594E mutant gene infected in human foreskin fibroblast measured 6 days post infection by SEAP reporter gene assay; conditions: Human betaherpesvirus 5, T3258, 144 h
Human betaherpesvirus 5 [33] = test: Antiviral activity against Human cytomegalovirus T2258 expressing UL97 kinase C592G mutant gene infected in human foreskin fibroblast measured 6 days post infection by SEAP reporter gene assay; format: functional, organism-based; conditions: Human betaherpesvirus 5, T2258, 144 h; how it was run: as §2
Human betaherpesvirus 5 [34] = test: Antiviral activity against Human cytomegalovirus T3261 harboring Frt motif upstream of UL97 kinase infected in human foreskin fibroblast measured 6 days post infection by SEAP reporter gene assay; conditions: Human betaherpesvirus 5, T3261, 144 h

How did the EC50 (Human betaherpesvirus 5 [1]) turn out when `Nc1nc2c(ncn2COC(CO)CO)c(=O)[nH]1` [GANCICLOVIR] was run?
The EC50 was 0.96 µM.

What about the EC50 (Human betaherpesvirus 5 [2]) of the same compound?
The EC50 was 1.23 µM.

What about the EC50 (Human betaherpesvirus 5 [3]) of the same compound?
Its EC50 is 0.94 µM.

And the EC50 (Human betaherpesvirus 5 [4])?
Its EC50 is 1.13 µM.

And the EC50 (Human betaherpesvirus 5 [5])?
The EC50 was 1.33 µM.

And the EC50 (Human betaherpesvirus 5 [6])?
The EC50 was 1.22 µM.

What about the EC50 (Human betaherpesvirus 5 [7]) of the same compound?
The EC50 was 1.24 µM.

What about the EC50 (Human betaherpesvirus 5 [8]) of the same compound?
Its EC50 is 9.24 µM.

What about the EC50 (Human betaherpesvirus 5 [9]) of the same compound?
Its EC50 is 0.99 µM.

And the EC50 (Human betaherpesvirus 5 [10])?
The EC50 was 8.18 µM.

And the EC50 (Human betaherpesvirus 5 [11])?
Its EC50 is 1.09 µM.

And the EC50 (Human betaherpesvirus 5 [12])?
The EC50 was 0.95 µM.

And the EC50 (Human betaherpesvirus 5 [13])?
The EC50 was 3.02 µM.

And the EC50 (Human betaherpesvirus 5 [14])?
Its EC50 is 8.52 µM.

And the EC50 (Human betaherpesvirus 5 [15])?
The EC50 was 2.76 µM.

And the EC50 (Human betaherpesvirus 5 [16])?
Its EC50 is 3 µM.

And the EC50 (Human betaherpesvirus 5 [17])?
Its EC50 is 1.1 µM.

And the EC50 (Human betaherpesvirus 5 [18])?
Its EC50 is 1.11 µM.

What about the EC50 (Human betaherpesvirus 5 [19]) of the same compound?
Its EC50 is 7.81 µM.

What about the EC50 (Human betaherpesvirus 5 [20]) of the same compound?
Its EC50 is 1.85 µM.

What about the EC50 (Human betaherpesvirus 5 [21]) of the same compound?
The EC50 was 1.05 µM.

What about the EC50 (Human betaherpesvirus 5 [22]) of the same compound?
Its EC50 is 9.24 µM.

What about the EC50 (Human betaherpesvirus 5 [23]) of the same compound?
Its EC50 is 1.14 µM.

What about the EC50 (Human betaherpesvirus 5 [24]) of the same compound?
Its EC50 is 0.77 µM.

And the EC50 (Human betaherpesvirus 5 [25])?
Its EC50 is 1.5 µM.

And the EC50 (Human betaherpesvirus 5 [26])?
Its EC50 is 1.26 µM.

What about the EC50 (Human betaherpesvirus 5 [27]) of the same compound?
The EC50 was 8.48 µM.

What about the EC50 (Human betaherpesvirus 5 [28]) of the same compound?
Its EC50 is 1.23 µM.

And the EC50 (Human betaherpesvirus 5 [29])?
The EC50 was 1 µM.

What about the EC50 (Human betaherpesvirus 5 [30]) of the same compound?
The EC50 was 1.02 µM.

What about the EC50 (Human betaherpesvirus 5 [31]) of the same compound?
Its EC50 is 1.06 µM.

What about the EC50 (Human betaherpesvirus 5 [32]) of the same compound?
The EC50 was 2.98 µM.

What about the EC50 (Human betaherpesvirus 5 [33]) of the same compound?
The EC50 was 3.36 µM.

What about the EC50 (Human betaherpesvirus 5 [34]) of the same compound?
The EC50 was 0.99 µM.
